Laboratory results reported in ChEMBL document CHEMBL1800020, “Synthesis, conformation and biology of naphthoxylosides” (Bioorg Med Chem, 2011).
Calls of active or inactive are those of the source. No cut-off for these calls is given here.

Experiments:
HCC70 [1] = assay: Induction of glycosaminoglycan chains priming from beta-D-xylopyranoside in human HCC70 cells using [35S]-Sulfate after 30 mins by beta counting; format: functional, cell-based
Procedure, shortened: (§1)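 Confluent monolayers incubated with xylosides in low-sulfate labeling medium with 2 mM glutamine and 20 µCi/mL [35S]sulfate; xylosides diluted from 20 mM stocks in Me2SO/water 1:1. Medium collected, labeled polyanions captured on DEAE-cellulose, free primed GAG chains separated from PG on Octyl-Sepharose. Ethanol-precipitated, sized by Superose 6 gel-permeation FPLC, radioactivity counted by beta counter.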

[2] = Antiproliferative activity against human CCD-1095SK cells after 96 hrs by crystal violet staining method; format: cell-based; details: for GI50 at 96 h: CCD-1095SK cells, read-out: ED50
Procedure, shortened: (§2)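 Normal breast fibroblasts (CCD-1095Sk) or HCC70 breast carcinoma cells seeded at 5000 cells/well, in MEM or RPMI-1640 with 10% fetal calf serum. After 24 h, switched to serum-free Ham's F-12 with insulin (10 µg/mL) and transferrin (25 µg/mL) plus increasing xyloside concentrations, 96 h total. Fixed in 1% glutaraldehyde, stained with 0.1% crystal violet, lysed in 1% Triton X-100, read at A600. ED50 taken from % of untreated growth.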

HCC70 [3] = assay: Antiproliferative activity against human HCC70 cells after 96 hrs by crystal violet staining method; format: functional; details: read-out: ED50 (the source's name); procedure, shortened: as §2
CCD-1095SK = assay: Induction of glycosaminoglycan chains priming in human CCD-1095SK cells using [35S]-Sulfate after 30 mins by beta counting; format: functional, cell-based; procedure, shortened: as §1
HCC70 [4] = assay: Inhibition of glycosaminoglycan chains priming from beta-D-xylopyranoside in human HCC70 cells at 0.1 mM; format: functional
HCC70 [5] = assay: Inhibition of endogenous proteoglycans production in human HCC70 cells at 0.1 mM; format: functional

CO[C@H]1[C@H](Oc2ccc3ccccc3c2)OC[C@@H](O)[C@@H]1O
Activity (HCC70 [1]): inactive
GI50 at 96 h [2]: 55 µM
EC50 (HCC70 [3]; Homo sapiens, HCC70, 96 h): 127 µM
Activity (CCD-1095SK): inactive

O[C@@H]1[C@@H](O)[C@H](Oc2ccc3ccccc3c2)OC[C@@H]1O
Activity (HCC70 [1]): inactive
GI50 at 96 h [2]: 48 µM
EC50 (HCC70 [3]; Homo sapiens, HCC70, 96 h): 371 µM
Activity (CCD-1095SK): inactive

O[C@@H]1[C@@H](O)[C@H](Oc2ccc3ccccc3c2)OC[C@H]1O (stereo in doubt; 1b)
Activity (HCC70 [1]): Active
GI50 ([2]; ccd-1095sk, 96 h, read-out: ED50 (the source's name)): 243 µM
EC50 (HCC70 [3]): 91 µM
Activity (CCD-1095SK): Active

O[C@@H]1[C@@H](O)[C@H](Oc2ccc3ccccc3c2)OC[C@H]1F
Activity (HCC70 [1]): inactive
GI50 at 96 h [2]: 32 µM
inhibition at 100 µM (HCC70 [4]): 23%
EC50 (HCC70 [3]; Homo sapiens, HCC70, 96 h): 37 µM
inhibition at 100 µM (HCC70 [5]): 33%
Activity (CCD-1095SK): inactive

Oc1ccc2cc(O[C@@H]3OC[C@@H](O)[C@H](O)[C@H]3O)ccc2c1
Activity (HCC70 [1]): Active
Activity (CCD-1095SK): Active

O[C@H]1[C@H](Oc2ccc3ccccc3c2)OC[C@@H](O)[C@@H]1F
Activity (HCC70 [1]): inactive
GI50 at 96 h [2]: 72 µM
EC50 (HCC70 [3]; Homo sapiens, HCC70, 96 h): 94 µM
Activity (CCD-1095SK): inactive

O[C@H]1[C@H](Oc2ccc3ccccc3c2)OCC[C@@H]1O
Activity (HCC70 [1]): inactive
GI50 at 96 h [2]: 285 µM
EC50 (HCC70 [3]; Homo sapiens, HCC70, 96 h): 284 µM
inhibition at 100 µM (HCC70 [5]): 24%
Activity (CCD-1095SK): inactive

O[C@H]1[C@H](Oc2ccc3ccccc3c2)OC[C@@H](O)[C@H]1O
Activity (HCC70 [1]): inactive
GI50 at 96 h [2]: 182 µM
EC50 (HCC70 [3]; Homo sapiens, HCC70, 96 h): 178 µM
Activity (CCD-1095SK): inactive

O[C@@H]1CO[C@@H](Oc2ccc3ccccc3c2)[C@H](O)C1
Activity (HCC70 [1]): inactive
GI50 at 96 h [2]: 79 µM
EC50 (HCC70 [3]; Homo sapiens, HCC70, 96 h): 179 µM
Activity (CCD-1095SK): inactive

O[C@@H]1[C@@H](F)[C@H](Oc2ccc3ccccc3c2)OC[C@H]1O
Activity (HCC70 [1]): inactive
GI50 at 96 h [2]: 12 µM
EC50 (HCC70 [3]; Homo sapiens, HCC70, 96 h): 22 µM
Activity (CCD-1095SK): inactive

CO[C@@H]1[C@@H](O)[C@H](Oc2ccc3ccccc3c2)OC[C@H]1O
Activity (HCC70 [1]): inactive
GI50 at 96 h [2]: 17 µM
EC50 (HCC70 [3]; Homo sapiens, HCC70, 96 h): 145 µM
Activity (CCD-1095SK): inactive

O[C@@H]1CO[C@@H](Oc2ccc3ccccc3c2)C[C@H]1O
Activity (HCC70 [1]): inactive
GI50 at 96 h [2]: 19 µM
EC50 (HCC70 [3]; Homo sapiens, HCC70, 96 h): 228 µM
Activity (CCD-1095SK): inactive

CO[C@@H]1CO[C@@H](Oc2ccc3ccccc3c2)[C@H](O)[C@H]1O
Activity (HCC70 [1]): inactive
GI50 at 96 h [2]: 93 µM
EC50 (HCC70 [3]; Homo sapiens, HCC70, 96 h): 135 µM
Activity (CCD-1095SK): inactive
